IEC-6 tox = counter-screen for KLF5 inhibitors: cytotoxicity in IEC-6 cells | IEC-6 cytotoxicity, luminescence viability | inhibition, % at 5 µM | hit rate 0.78% among 290,000 | AID 1825; in the data active = inhibition above about 22%;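 also: 0% = plate median of test compound wells and 100% = cytotoxic reference compound wells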
MT stabilize HCS = microtubule stabilization, imaging screen. HeLa tubulin immunostaining HCS, 24 h; share of cells brighter than vehicle mean+2SD. % tubulin-high responders, % at 10 µM. hit rate 0.83% among 200,000;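 active = plate Z-score above 3 for both tubulin-high and condensed-nucleus cell shares, with cell loss under 80%, at 10 µM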;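 also: anti alpha tubulin signal scored within the nucleus-defined area of each cell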
BaF3 tox = counter-screen for JAK2V617F inhibitors: parental Ba/F3 viability inhibitors. CellTiter-Glo ATP luminescence. inhibition, % at 5.6 µM. hit rate 1.1% among 220,000. AID 1486;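 active = inhibition above a per-campaign cutoff, the mean inhibition of all tested compounds plus 3 SD, cut at about 27% in these data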;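 also: 0% = DMSO wells and 100% = JAK Inhibitor I control wells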
b-catenin transl = alters nuclear translocation of beta-catenin in HeLa cells; hit rate 0.3% among 190,000; immunofluorescence imaging; nuclear translocation activity, % at 5 µM;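 active = nuclear translocation activity above 50% at 5 µM, with a well cell count of 50 or more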;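 also: per-cell ratio of nuclear to cytoplasmic median beta-catenin stain intensity; plate controls were DMSO negative control for no effect and GSK-3 inhibitor IX positive control for full effect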
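Technique: fluorescence imaging of beta-catenin antibody stain plus DAPI / Material: human HeLa cell line / Incubation: compound treatment 24 h, 37°C, 5% CO2 / Read-out basis: % activation of per-cell nuclear versus cytoplasmic median beta-catenin signal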
APP transl inh = APP translation inhibition; AID 1285; inhibition, % at 2 µM; SH-SY5Y APP 5'UTR-luciferase reporter, luminescence; hit rate 0.82% among 190,000;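 active = inhibition above a set limit, derived from the sample mean plus 3 SD, cut at about 45% in these data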
Ba/F3 V617F tox = lowers viability of Ba/F3 cells expressing EpoR and JAK2V617F. ATP luminescence. inhibition, % at 5.6 µM. hit rate 1.1% among 220,000. AID 1446;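 active = inhibition above the campaign mean plus 3 SD over all tested compounds, cut at about 24% in these data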;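 also: cytokine-independent growth of Ba/F3 cells driven by EpoR plus mutant JAK2; 0% = DMSO-treated cells and 100% = JAK inhibitor I control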
* = called active by the depositor; nt = not tested or not shown. Rows were chosen to be rich in hits. Some 2.2% of all compounds tested hit in one or more screens of this group.

SMILES	IEC-6 tox	MT stabilize HCS	BaF3 tox	b-catenin transl	APP transl inh	Ba/F3 V617F tox
O=C(NC1CCCCC1)C1CCCN(S(=O)(=O)c2ccc(F)cc2)C1 (centres undefined)	4	nt	nt	nt	nt	nt
O=C(NCc1cccnc1)c1ccc(S(=O)(=O)N2CCCCC2)cc1	-4	1	4	-1	18	-1
COc1cc(OC)c(C2=NOC(C(=O)NCc3cccnc3)C2)cc1Cl (centres undefined)	3	nt	nt	nt	nt	nt
CC(=O)Cc1nsc(NC(=O)c2ccc(-c3cc(Cl)ccc3Cl)o2)n1	2	26*	7	132*	-17	0
O=C(N/N=C/c1ccc(Cl)cc1)c1sccc1OCc1ccc(F)cc1	22	19*	47*	0	nt	72*
C[n+]1c2n(c3ccccc31)N=C(c1ccc(Br)cc1)CS2	1	4	71*	-1	-16	66*
CCOC(=O)/C(C#N)=N/Nc1c(C)n(C)n(-c2ccccc2)c1=O	-2	4	7	0	9	0
CCOc1ccc(N(CC(=O)NCc2ccc(F)cc2)C(=O)CCC(=O)Nc2nccs2)cc1	2	nt	nt	nt	nt	nt
C/C(=N\NC(=O)c1cccc2ccccc12)c1ccccn1	16	nt	nt	nt	nt	nt
Cc1ccc(NC(=O)CN2C(=O)N/C(=C\c3cccnc3)C2=O)cc1	-3	4	0	-3	54*	-5
CN(C)c1cc(-c2cccc([N+](=O)[O-])c2)oc(=O)c1Cl	-4	nt	4	1	nt	-3
CCCOCc1ccc(O)c2ncccc12	2	nt	3	1	nt	-4
COc1ccc(CC(=O)Nc2ccc(-c3cn4ccccc4n3)cc2)cc1	5	1	3	-4	58*	-3
C/C(=C\C(=O)c1ccc(Br)cc1)Nc1ccc(Cl)cc1	7	3	92*	1	-29	2
C=CCn1c(SCc2nc3ccccc3c(=O)[nH]2)nc2ccccc2c1=O	0	3	2	3	0	-1
Cc1ccc(C2CC(c3ccccc3)=NN2C(=S)Nc2ccccc2)o1 (centres undefined)	-4	50*	3	nt	4	1
Cc1ccc2c(c1)/C(=N/OS(=O)(=O)c1ccccc1)CCS2	2	3	3	nt	1	1
Cc1ccc2c(c1)N(C(=O)CCC(=O)NCCCN1CCN(C)CC1)CC(C)O2 (centres undefined)	2	nt	nt	nt	nt	nt
O=C1CC(c2ccccc2)=Nc2ccccc2N1	-2	3	7	nt	0	1
O=C(CSc1nnc(CNC(=O)c2ccco2)o1)Nc1ccccc1C(F)(F)F	-2	nt	nt	nt	nt	nt
CC(=O)NCC(=O)NC1CC(C)(C)Cc2c1cnn2-c1ccccc1 (centres undefined)	-2	nt	nt	nt	nt	nt
CCOc1ccc(C(=O)C2CCN(C(=O)c3ccc([N+](=O)[O-])cc3)CC2)cc1	3	nt	nt	nt	nt	nt
CCSc1nnc(NC(=O)c2ccc3c(c2)OCO3)s1	-5	3	93*	2	-53	-1
COc1cc(C2Nc3ccc4ncccc4c3C3=C2C(=O)CCC3)ccc1O (centres undefined)	19	27*	11	-2	22	1
COc1cccc(C2(O)C(=O)Nc3ccccc32)c1 (centres undefined)	5	nt	nt	nt	nt	nt
SMILES	IEC-6 tox	MT stabilize HCS	BaF3 tox	b-catenin transl	APP transl inh	Ba/F3 V617F tox
O=C(/C=C/c1ccccc1)Nc1cccc(C(=O)O)c1	4	2	10	0	64*	-2
CC(=O)Nc1cc(OC(C)=O)c2nonc2c1OC(C)=O	100*	35	103*	3	17	101*
Nc1ccc2oc(-c3cc(Br)ccc3Cl)nc2c1	6	7	38*	3	46*	33*
CC(=O)N(Cc1ccc(F)cc1)C1=C(NCCc2ccccc2)C(=O)c2ccccc2C1=O	54*	11	7	nt	44	7
CC(C)CNC(=O)CN1c2cccc3cccc(c23)S1(=O)=O	0	nt	nt	nt	nt	nt
CC(C)(C)SCCNC(=O)/C=C/c1ccccc1	0	nt	45*	1	nt	0
CC(=O)c1sc(NC(=O)c2ccccc2)nc1-c1ccccc1	-7	1	9	-1	-101	-2
C#CC[N+]1(CC#Cc2ccccc2)CCCC1	6	2	45*	0	-14	40*
Cc1ccc2[nH]c3c(N4CCCCCC4)ncnc3c2c1	7	6	48*	-1	-3	46*
NC(=O)COC(=O)c1ccc2noc(-c3ccccc3)c2c1	-4	nt	nt	nt	nt	nt
C[C@@H]1CC=C[C@H]2[C@H]1C(=O)N(Cc1ccccc1)[C@H]2c1cccc([N+](=O)[O-])c1	nt	nt	nt	0	nt	nt
O=C(Nc1ccccc1Br)c1ccccc1-c1ccccc1	18	15*	6	58*	8	1
Cc1cccc(NC(=S)N/N=C/c2cccc(O)c2)c1C	13	nt	51*	2	nt	78*
Cc1cccc(N2CCN(C(=O)N3CCCCC3)CC2)c1C	-1	3	5	2	-3	2
Cc1cc(C(=O)CSc2nc3ccccc3c(=O)n2C)c(C)n1CC1CCCO1 (centres undefined)	9	4	69*	3	17	59*
Cn1cc(C2CC(c3ccccc3)=NN2C(=O)c2ccccc2)c2ccccc21 (centres undefined)	3	24*	8	1	2	-3
Cc1ccc(-n2ncc3c(=O)[nH]c(SC(C)C)nc32)cc1	8	6	2	-2	-11	1
CC/C(=N\NC(=O)c1ccncc1)C12CC3CC(CC(C3)C1)C2	0	2	4	-5	52*	4
COC(=O)/C=C/c1ccccc1S(=O)(=O)N(Cc1ccccc1)Cc1ccco1	nt	nt	nt	74*	nt	nt
Cc1cc(O)c(C(C)C)cc1NC(=O)c1ccccc1Cl	8	4	4	0	45*	0
CSc1nsc2nc(=O)c(/C=C3\C=Nc4ccccc43)c(N)n12	-9	2	56*	1	-21	0
CCCn1c2ccccc2c2nnc(SCCN3CCOCC3)nc21	-5	nt	nt	nt	nt	nt
Cc1ccc(-c2cc3cccc[n+]3cc2-c2ccc(C)cc2)cc1	28*	2	79*	-3	6	96*
CC(C)CNS(=O)(=O)c1ccc(CCC(=O)NCc2ccco2)cc1	-2	4	2	-1	-16	-3
Cc1ccc(NC(=O)c2cc(N3CCOCC3)nc3ccccc23)cc1	12	24*	2	-5	-3	-3
Cc1ccc(-c2c[n+](CC(=O)c3cccs3)c3n2CCC3)cc1	5	nt	62*	0	nt	33*
CCn1ncc(Br)c1C(=O)Nc1ccc(C(C)C)cc1	9	nt	nt	nt	nt	nt

Bioassay records: PubChem BioAssay, several laboratories
